These results are taken from ChEMBL document CHEMBL6078622, “Enhancing outer membrane permeability of tetracycline antibiotics in P. aeruginosa using TOB-CIP conjugates” (RSC Med Chem, 2024).

One may read the MIC as the lowest concentration found to suppress growth.

Holding throughout (assay type): functional
The subject of assay [1] is Pseudomonas aeruginosa. Put plainly: Synergistic antibacterial activity against Pseudomonas aeruginosa PA101243 in presence of eravacycline by checkerboard assay.
Assay [2] concerns Pseudomonas aeruginosa. The assay can be described thus: Synergistic antibacterial activity against Pseudomonas aeruginosa PA264 assessed as fractional inhibitory concentration index in presence of minocycline by checkerboard assay.
The subject of assay [3] is Pseudomonas aeruginosa. Put plainly: Synergistic antibacterial activity against Pseudomonas aeruginosa PA101243 assessed as fold change in tigecycline MIC by CLSI based broth-microdilution method relative to tigecycline alone. In general terms: Broth dilution looks for growth in wells or tubes with falling amounts of substance.
Assay [4] relates to Pseudomonas aeruginosa. The assay can be described thus: Synergistic antibacterial activity against Pseudomonas aeruginosa PA114228 in presence of tigecycline by checkerboard assay.
Assay [5] concerns Pseudomonas aeruginosa. Put plainly: Antibacterial activity against Pseudomonas aeruginosa PA259 assessed as tigecycline MIC by CLSI based broth-microdilution method.
Assay [6] deals with Pseudomonas aeruginosa. Put plainly: Synergistic antibacterial activity against Pseudomonas aeruginosa PA262 in presence of tigecycline by checkerboard assay.
In assay [7] the test system is Escherichia. The assay can be described thus: Synergistic antibacterial activity against Escherichia 107115 assessed as fold change in minocycline MIC by CLSI based broth-microdilution method relative to minocycline alone. Summed up:
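Checkerboard combination assay against E. coli EC107115 (MDR) and EC94474 (colistin-resistant), run in biological duplicates; the fold change is the tetracycline MIC in combination relative to its MIC alone.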

The subject of assay [8] is Pseudomonas aeruginosa. The assay can be described thus: Synergistic antibacterial activity against Pseudomonas aeruginosa PA114228 assessed as fold change in doxycycline MIC by CLSI based broth-microdilution method relative to doxycycline alone.
Assay [9] relates to Pseudomonas aeruginosa. The assay can be described thus: Synergistic antibacterial activity against Pseudomonas aeruginosa PA100036 in presence of tigecycline by checkerboard assay.
In assay [10] the test system is Pseudomonas aeruginosa. The assay can be described thus: Synergistic antibacterial activity against Pseudomonas aeruginosa PA100036 assessed as fold change in eravacycline MIC by CLSI based broth-microdilution method relative to eravacycline alone.
Assay [11] deals with Pseudomonas aeruginosa. Put plainly: Synergistic antibacterial activity against Pseudomonas aeruginosa PA200 assessed as fold change in minocycline MIC by CLSI based broth-microdilution method relative to minocycline alone.
The subject of assay [12] is Pseudomonas aeruginosa. Put plainly: Synergistic antibacterial activity against Pseudomonas aeruginosa PA264 in presence of doxycycline by checkerboard assay.
For assay [13], the system named is Pseudomonas aeruginosa. The assay can be described thus: Synergistic antibacterial activity against Pseudomonas aeruginosa PA100036 assessed as fold change in tigecycline MIC by CLSI based broth-microdilution method relative to tigecycline alone.
Assay [14] has as its system Pseudomonas aeruginosa. The assay can be described thus: Synergistic antibacterial activity against Pseudomonas aeruginosa PA101243 assessed as fractional inhibitory concentration index in presence of tigecycline by checkerboard assay.
The subject of assay [15] is Pseudomonas aeruginosa. The assay can be described thus: Synergistic antibacterial activity against Pseudomonas aeruginosa PA095 in presence of minocycline by checkerboard assay.
In assay [16] the test system is Pseudomonas aeruginosa. Put plainly: Antibacterial activity against Pseudomonas aeruginosa PA264 assessed as tigecycline MIC by CLSI based broth-microdilution method.

Regarding `Cl.Cl.Cl.Cl.Cl.Cl.NC[C@H]1O[C@H](O[C@H]2[C@H](OCCCCCCCCCCCCNC(=O)c3cn(C4CC4)c4cc(N5CCNCC5)c(F)cc4c3=O)[C@@H](O[C@H]3O[C@H](CO)[C@@H](O)[C@H](N)[C@H]3O)[C@H](N)C[C@@H]2N)[C@H](N)C[C@@H]1O`, the MIC in [1] was 8 µg/mL; in assay [4], 8 µg/mL; in assay [5] it was 0.5 µg/mL; in assay [6], 8 µg/mL; in [9], 8 µg/mL; in assay [12], 8 µg/mL. Also, the results for the MIC in [15] and in assay [16] were 2 µg/mL and 0.5 µg/mL, respectively. The “fractional inhibitory concentration index (FICI)” value in assay [2] stood at 0.031; in assay [14], 0.125. In addition, the “fold change (FC)” value was 4 in assay [3]; 32 in [7]; 128 in assay [8]; 256 in [10]; 64 in assay [11]; 64 in [13].
